# Calls of active or inactive are those of the source. The rule behind the calls is not given here.
# Tests used:
# Avena sativa [1] = assay: Inhibition of Avena sativa seed germination at 20 degC at 80 uM (reference value: 0%); type: functional
# Avena sterilis [2] = assay: Inhibition of Avena sterilis seed germination at 20 degC at 320 uM (reference value: 0%); type: functional
# Hordeum vulgare [3] = assay: Inhibition of Hordeum vulgare (barley) seed germination at 20 degC at 640 uM (reference value: 0%); type: functional
# Avena fatua [4] = assay: Effect on chlorophyll content in Avena fatua assessed as chlorophyll dissipation rate at 20 degC and […] at 320 uM relative to control; type: ADME, organism-based; settings: in vivo
# Outline: (§1)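 Leaf sections were treated with 320 µM metabolite and incubated in the dark at 20 °C, with 16 tubes per treatment. Every 12 h, segments from one tube were split into four tubes and extracted in DMSO at 65 °C for 30 min. Extracts were read at A665, tissue was dried at 105 °C and weighed, and chlorophyll was expressed as A665 per g dry weight.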
# Hordeum vulgare [5] = assay: Inhibition of Hordeum vulgare (barley) root growth at 20 degC and 12 hr photoperiod at > 51 uM; type: functional, organism-based
# Outline: (§2)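 Pregerminated seeds were exposed in tubes to aqueous metabolite and kept in a growth chamber at 20 °C with a 12-h photoperiod. Main root length was measured after 120 h.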
# Avena sterilis [6] = assay: Inhibition of Avena sterilis seed germination at 20 degC at 80 uM (reference value: 0%); type: functional
# Hordeum vulgare [7] = assay: Effect on chlorophyll content in Hordeum vulgare (barley) assessed as chlorophyll dissipation rate at 20 degC and 12 hr photoperiod at 320 uM relative to control; type: ADME, organism-based; settings: in vivo; outline: as §1
# Avena sterilis [8] = assay: Inhibition of Avena sterilis root growth at 20 degC and 12 hr photoperiod at > 51 uM; type: functional, organism-based; outline: as §2
# Avena sativa [9] = assay: Inhibition of Avena sativa seed germination at 20 degC at 60 uM (reference value: 0%); type: functional
# Triticum aestivum [10] = assay: Enhancement of Triticum aestivum (wheat) root growth at 20 degC and 12 hr photoperiod at 10 to 30 uM; type: functional, organism-based; outline: as §2
# Avena sativa [11] = assay: Phytotoxicity against Avena sativa root growth at 20 degC and 12 hr photoperiod at 1000 uM; type: organism-based; settings: in vivo
# Triticum aestivum [12] = assay: Inhibition of Triticum aestivum (wheat) seed germination at 20 degC at 640 uM (reference value: 0%); type: functional
# Hordeum vulgare [13] = assay: Inhibition of Hordeum vulgare (barley) seed germination at 20 degC at 70 uM (reference value: 0%); type: functional
# Avena sativa [14] = assay: Inhibition of Avena sativa seed germination at 20 degC at 70 uM (reference value: 0%); type: functional
# Triticum aestivum [15] = assay: Inhibition of Triticum aestivum (wheat) seed germination at 20 degC at 10 to 50 uM (reference value: 0%); type: functional
# Hordeum vulgare [16] = assay: Enhancement of Hordeum vulgare (barley) root growth at 20 degC and 12 hr photoperiod at 10 to 30 uM; type: functional, organism-based; outline: as §2
# Avena sativa [17] = assay: Inhibition of Avena sativa seed germination at 20 degC at 90 uM (reference value: 0%); type: functional
# Avena fatua [18] = assay: Inhibition of Avena fatua seed germination at 20 degC at 90 uM (reference value: 0%); type: functional
# Avena sterilis [19] = assay: Phytotoxicity against Avena sterilis root growth at 20 degC and 12 hr photoperiod at 1000 uM; type: organism-based; settings: in vivo
# Hordeum vulgare [20] = assay: Inhibition of Hordeum vulgare (barley) seed germination at 20 degC at 200 uM (reference value: 0%); type: functional
# Avena fatua [21] = assay: Inhibition of Avena fatua seed germination at 20 degC at 640 uM (reference value: 0%); type: functional
# Avena sterilis [22] = assay: Inhibition of Avena sterilis seed germination at 20 degC at 60 uM (reference value: 0%); type: functional
# Hordeum vulgare [23] = assay: Inhibition of Hordeum vulgare (barley) seed germination at 20 degC at 100 uM (reference value: 0%); type: functional
# Avena sativa [24] = assay: Inhibition of Avena sativa root growth at 20 degC and 12 hr photoperiod at 31 to 50 uM; type: functional, organism-based; outline: as §2
# Avena fatua [25] = assay: Inhibition of Avena fatua seed germination at 20 degC at 70 uM (reference value: 0%); type: functional
# Hordeum vulgare [26] = assay: Inhibition of Hordeum vulgare (barley) seed germination at 20 degC at 80 uM (reference value: 0%); type: functional
# Avena sativa [27] = assay: Inhibition of Avena sativa seed germination at 20 degC at 10 to 50 uM (reference value: 0%); type: functional
# Hordeum vulgare [28] = assay: Phytotoxicity against Hordeum vulgare (barley) root growth at 20 degC and 12 hr photoperiod at 1000 uM; type: organism-based; settings: in vivo
# Hordeum vulgare [29] = assay: Inhibition of Hordeum vulgare (barley) seed germination at 20 degC at 90 uM (reference value: 0%); type: functional
# Avena sterilis [30] = assay: Enhancement of Avena sterilis root growth at 20 degC and 12 hr photoperiod at 10 to 30 uM; type: functional, organism-based; outline: as §2
# Avena sterilis [31] = assay: Inhibition of Avena sterilis seed germination at 20 degC at 200 uM (reference value: 0%); type: functional
# Avena sativa [32] = assay: Enhancement of Avena sativa root growth at 20 degC and 12 hr photoperiod at 10 to 30 uM; type: functional, organism-based; outline: as §2
# Avena sterilis [33] = assay: Inhibition of Avena sterilis root growth at 20 degC and 12 hr photoperiod at 31 to 50 uM; type: functional, organism-based; outline: as §2
# Hordeum vulgare [34] = assay: Inhibition of Hordeum vulgare (barley) seed germination at 20 degC at 60 uM (reference value: 0%); type: functional
# Avena sativa [35] = assay: Inhibition of Avena sativa seed germination at 20 degC at 320 uM (reference value: 0%); type: functional
smiles,measurement,setting,value
"C[C@@H]1CCC(=O)/C=C/C(=O)O[C@H](C)CCC(=O)/C=C/C(=O)O1 [(8R,16R)-(-)-pyrenophorin]",inhibition at 80 µM,Avena sativa [1],82.6%
same,inhibition at 320 µM,Avena sterilis [2],100%
same,inhibition at 640 µM,Hordeum vulgare [3],100%
same,Ratio,Avena fatua [4],1.4
same,inhibition,Hordeum vulgare [5],Active
same,inhibition at 80 µM,Avena sterilis [6],84.4%
same,Ratio,Hordeum vulgare [7],1.4
same,inhibition,Avena sterilis [8],Active
same,inhibition at 60 µM,Avena sativa [9],14.5%
same,Activity,Triticum aestivum [10],Active
same,Activity,Avena sativa [11],Non-toxic
same,inhibition at 640 µM,Triticum aestivum [12],100%
same,inhibition at 70 µM,Hordeum vulgare [13],67.5%
same,inhibition at 70 µM,Avena sativa [14],71.5%
same,inhibition (INH),Triticum aestivum [15],0%
same,Activity,Hordeum vulgare [16],Active
same,inhibition at 90 µM,Avena sativa [17],89%
same,inhibition at 90 µM,Avena fatua [18],87.8%
same,Activity,Avena sterilis [19],Non-toxic
same,inhibition at 200 µM,Hordeum vulgare [20],99%
same,inhibition at 640 µM,Avena fatua [21],100%
same,inhibition at 60 µM,Avena sterilis [22],15%
same,inhibition at 100 µM,Hordeum vulgare [23],95.4%
same,inhibition,Avena sativa [24],inactive
same,inhibition at 70 µM,Avena fatua [25],69.9%
same,inhibition at 80 µM,Hordeum vulgare [26],87.7%
same,inhibition (INH),Avena sativa [27],0%
same,Activity,Hordeum vulgare [28],Non-toxic
same,inhibition at 90 µM,Hordeum vulgare [29],88.2%
same,Activity,Avena sterilis [30],Active
same,inhibition at 200 µM,Avena sterilis [31],100%
same,Activity,Avena sativa [32],Active
same,inhibition,Avena sterilis [33],inactive
same,inhibition at 60 µM,Hordeum vulgare [34],10.1%
same,inhibition at 320 µM,Avena sativa [35],100%

# — ChEMBL document CHEMBL3046036, “Bioactivity of the fungal metabolite (8R,16R)-(-)-pyrenophorin on graminaceous plants” (J Agric Food Chem, 2005)
